Assays:
[1] = tested on: CCRF-CEM; assay: Cytotoxicity against drug-sensitive CCRF-CEM cells after 72 hrs; type: cell-based; conditions: Homo sapiens
Method in brief: (§1)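 Leukemic lymphoblasts (parent CCRF-CEM, Pgp-overexpressing CEM/VLB100, topo II-altered CEM/VM-1) grown in RPMI 1640 with 10% FCS and antibiotics, 37 °C, 5% CO2. Serial dilutions in medium added to 2 × 10⁵ cells/mL for 3 days, medium not renewed. Survivors counted on a Coulter counter. Triplicate, averaged.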

[2] = Cytotoxicity against teniposide-resistant CEM/VM1 cells after 72 hrs; type: cell-based; conditions: Homo sapiens, CEM-VM1, 72 h; method in brief: as §1
[3] = tested on: CCRF-CEM; assay: Ratio of IC50 for vinblastine-resistant CEM/VLB100 cells over IC50 for drug-sensitive CCRF-CEM cells; type: functional, Homo sapiens
[4] = Cytotoxicity against vinblastine-resistant CEM/VLB100 cells after 72 hrs; type: cell-based; conditions: Homo sapiens, CEM/VLB100, 72 h; method in brief: as §1
[5] = tested on: CCRF-CEM; assay: Ratio of IC50 for teniposide-resistant CEM/VM1 cells over IC50 for drug-sensitive CCRF-CEM cells; type: functional, Homo sapiens

CC[C@]1(O)C[C@@H]2CN(CCc3c([nH]c4ccccc34)[C@@](C(=O)OC)(c3cc4c(cc3OC)N(C)[C@H]3[C@@](O)(C(=O)OC)[C@H](OC(C)=O)[C@]5(CC)C=CCN6CC[C@]43[C@@H]65)C2)C1 [VINBLASTINE]
IC50 [1]: 4 nM
IC50 [2]: 8 nM
Ratio IC50 [3]: 89
IC50 [4]: 356 nM
Ratio IC50 [5]: 2
